Screens: PubChem, several laboratories
Neddylation inh = cullin neddylation inhibition; P61081+Q13564; TR-FRET cullin neddylation, biochemical; inhibition, % at 25 µM; 360,000 tested, 0.58% active; AID 651699; in the data active means inhibition above about 36%
PKA-R2B act = PKA-R2B complex activation; P22694+P31323; PKA-R2B holoenzyme dissociation, Cy5-IP20 fluorescence polarization; R2B truncated from residue 108, S112A mutant; 0% DMSO only, 100% 113 µM cGMP; activation, % at 11.4 µM; 340,000 tested, 0.079% active; AID 504700;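 active means activation above a cutoff set at the mean over all compounds plus 3 SD, cut at about 18% in these data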;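 further: higher means more holoenzyme dissociation and a rise in polarization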
Target sequence (P31323 whole entry, looked up, other chains not shown, the tested form may be a part): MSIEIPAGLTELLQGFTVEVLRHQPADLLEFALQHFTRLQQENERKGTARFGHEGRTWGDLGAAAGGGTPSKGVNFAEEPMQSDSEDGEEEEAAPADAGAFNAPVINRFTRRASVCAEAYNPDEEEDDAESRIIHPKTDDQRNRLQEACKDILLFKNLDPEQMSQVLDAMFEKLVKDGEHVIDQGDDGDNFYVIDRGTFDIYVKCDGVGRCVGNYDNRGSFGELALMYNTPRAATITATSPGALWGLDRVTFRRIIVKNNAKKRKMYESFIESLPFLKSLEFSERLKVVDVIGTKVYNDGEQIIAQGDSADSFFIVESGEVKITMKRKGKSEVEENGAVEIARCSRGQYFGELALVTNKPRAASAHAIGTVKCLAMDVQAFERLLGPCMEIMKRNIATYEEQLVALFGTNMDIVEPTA
PKA-R1A activ = activators of PKA-R1A complex; P00514+P68181; PKA-R1A dissociation, Cy5-IP20 fluorescence polarization; scaled: DMSO 0%, 113 µM cGMP 100%; activation, % at 11.4 µM; 340,000 tested, 0.083% active; AID 504707;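 active means percent activation above the mean of all tested compounds plus 3 SD, cut at about 19% in these data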;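 further: higher means more PKAc released from R1A so a rise in polarization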
Tn7 DDE FP = inhibitors of Tn7 peptide binding to human fibrin DD(E). 370,000 tested, 0.13% active. AID 720508. FP displacement of FITC-Tn7 peptide from fibrin DD(E); 0% = median of compound wells per plate. inhibition, % at 8.3 µM. P02675;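 active means inhibition above the mean of compounds falling within the control limits plus 3 SD of them, cut at about 14% in these data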
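Assay system: Human fibrin DD(E) protein | Medium: Tris buffer with calcium and detergent, pH 7.8 | Reagent: 0.1 µM fluorescent Tn7 | Compound dosing: Single point at 8.3 µM | Times: 10 min preincubation, 3 h with tracer, room temperature | Detection: Fluorescence polarization of the labelled Tn7 tracer | Controls: Aha-Tn7 high control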
DDE Tn6 FP inh = inhibitors of Tn6 peptide binding to human fibrin DD(E); P02675; Fibrin DD(E) TRITC-Tn6 fluorescence polarization displacement; inhibition, % at 8.3 µM; 370,000 tested, 0.21% active; AID 720509;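 active means inhibition above a per-campaign cutoff: mean of compounds within control limits plus 3 SD, cut at about 15% in these data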
Neddyl inh conf = cullin neddylation inhibition, confirmation | shares compounds with Neddylation inh | TR-FRET cullin neddylation biochemical assay | calls only at 25 µM | 1,800 tested, 13% active | AID 652217; in the data active means inhibition above about 40%;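 further: neddylation substrate is the cullin 1 ring ligase complex with SKP2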
Hits are given with their value; . = inactive; / = not tested or not shown; + = active, no number. Sampled rows, rich in hits. Any-hit rate of the full collection: about 1%.

SMILES | Neddylation inh | PKA-R2B act | PKA-R1A activ | Tn7 DDE FP | DDE Tn6 FP inh | Neddyl inh conf
S=C1Cc2ccccc2N1 | . | . | . | . | . | /
O=C(N[C@@H](Cc1cccnc1)C(=O)N1CCC[C@H]1C(=O)NCCc1ccccc1Cl)c1ccc(Cl)c(Cl)c1 | / | / | / | . | . | /
COc1ccc(N2CCc3c(C)nc4c(OC)cc(OC)cc4c32)cc1 | . | . | . | . | . | /
COCCn1c(COc2cccc(OC)c2)nnc1SCC(=O)NC1CCCC1 | . | . | . | . | . | /
CCN(CC)CCNC(=O)Cn1c(-c2ccccn2)nc2ccccc21 | 47.5 | . | . | . | . | +
[O-][n+]1c2ccccc2[n+]([O-])c2cc(O)ccc21 | . | . | . | . | 16 | /
c1ccc(Cn2c(SCc3cn4cccnc4n3)nnc2-c2ccco2)cc1 | 37.1 | . | . | . | . | .
S=c1[nH]c(-c2ccccc2)cn1/N=C/c1ccc(Br)cc1 | 42 | . | . | . | . | .
Cc1cccc(-c2cc3nc4c(c(N5CCCC(O)C5)n3n2)CCC4)c1 (stereo unspecified) | 51 | . | . | . | . | /
CCn1c(=O)cc(N2CCN(c3cccc(C(F)(F)F)c3)CC2)[nH]c1=O | / | / | / | . | . | /
COc1ccc(/C=N/NC(=O)CCOc2ccccc2C)cc1OC | . | . | . | . | . | /
COc1ccc2c(C(=O)CN3CCSCC3)c[nH]c2c1 | 38.7 | . | . | . | . | .
COC(=O)C(C(C)C)N1CCc2c(C)nc3c(C#N)cnn3c21 (stereo unspecified) | 47 | . | . | . | . | +
CCCC[n+]1ccn(-c2nc3ccccc3nc2[N-]S(=O)(=O)c2cccs2)c1 | 42.6 | . | . | . | . | .
COc1cc(/C=N/n2nnnc2N)ccc1O | . | . | . | . | . | /
CCCC(C)C(=O)NC1CCCCN(Cc2ccc(C)cc2)C1=O (stereo unspecified) | / | / | / | . | . | /
CC(=O)Nc1ccc(-c2ccc3nnc(C)n3n2)cc1 | . | . | . | . | . | /
CCN(CC)CCNC(=O)c1ccc(NC(=O)c2cc(-c3ccco3)nc3ccccc23)cc1 | 53.3 | . | . | . | . | .
COc1ccc(S(=O)(=O)Nc2c(NC3CCCCC3)c3ccccc3oc2=O)cc1OC | 41 | . | . | . | . | .
O=c1oc2ccccc2cc1-c1cn2cccnc2n1 | 43 | . | . | . | . | +
O=C(c1ccc2nc(-c3ccccc3)c(-c3ccccc3)nc2c1)N1CCCCC1 | . | . | . | . | . | /
C[C@H]1C(C(=O)N(C)C2CCCCC2)=Cc2c(n(-c3ccc(F)cc3)c(=O)n2CCCOc2ccccc2)C=C1c1ccccc1 | / | / | / | . | . | /
O=C(Cn1nnc(-c2ccncc2)n1)Nc1ccc(Cl)cc1 | / | / | / | . | . | /
O=[N+]([O-])c1cccc(S(=O)(=O)N2CCN(S(=O)(=O)N3CCOCC3)CC2)c1 | . | . | . | . | . | /
COc1cc(C2C(C#N)=C(N)N(c3ccc(F)cc3)C3=C2S(=O)(=O)CC3)ccc1O (stereo unspecified) | 47 | . | . | . | . | .
SMILES | Neddylation inh | PKA-R2B act | PKA-R1A activ | Tn7 DDE FP | DDE Tn6 FP inh | Neddyl inh conf
Cc1ccc(CC(=O)NC2CCN(C)CC2)cc1 | . | . | . | . | . | /
CCCCCCC[C@H](N)[C@H](O)C(=O)N(C)[C@@H](CCS(C)=O)C(=O)N[C@@H](Cc1ccc(O)cc1)C(=O)O (stereo partly specified) | / | / | / | . | . | /
Clc1ccc(-c2csc(NCC3CCCO3)n2)cc1 (stereo unspecified) | / | / | / | . | . | /
COc1cc2ccccc2cc1C(=O)OCC(=O)N(CC(C)C)c1c(N)n(Cc2ccccc2)c(=O)[nH]c1=O | 47 | . | . | . | . | .
CCOC(=O)c1[nH]c2ccc(Cl)cc2c1NC(=O)/C=C/c1ccc2c(c1)OCO2 | 41.9 | . | . | . | . | .
CC(C)CN(C(=O)COC(=O)c1ccccc1NCc1ccco1)c1c(N)n(Cc2ccccc2)c(=O)[nH]c1=O | 63 | . | . | . | . | .
CCCC[n+]1ccn(-c2nc3ccccc3nc2[N-]S(=O)(=O)c2ccccc2)c1 | . | . | . | . | . | /
Cc1cc(=O)oc2ccc(OC(C)C(=O)O)cc12 (stereo unspecified) | 45.6 | . | . | . | . | .
CC(=O)c1ccc(-c2cccc(-c3nc4ccccn4c3NC3CCCCC3)c2)cc1 | 25.6 | . | . | . | . | .
CCOC(=O)C1CCCN(c2cc(C)nc3cc(-c4ccc(Cl)cc4)nn23)C1 (stereo unspecified) | / | . | . | . | . | /
O=C(NCc1ccccc1)OCCN1C(=O)CCC12CCCCC2 | / | / | / | . | . | /
CCCC1CCC2(CCCN2CCOC(=O)Nc2ccc(OC)cc2)CC1 (stereo unspecified) | / | / | / | . | . | /
CCN(CC)c1ccc(/C=N/NC(=O)CC(C)C)cc1 | 54.2 | . | . | . | . | +
COc1ccccc1-n1c(-c2ccc(NS(C)(=O)=O)cc2)n[nH]c1=S | 41.4 | . | . | . | . | .
CCCCCCCCN1CN2Cc3ccc(C)cc3C2CS1(=O)=O (stereo unspecified) | / | / | / | . | . | /
CCc1nc(Nc2ccc(N3CCN(C(C)=O)CC3)cc2)c2oc3ccccc3c2n1 | 38 | . | . | . | . | .
CCc1c(C)c(C#N)c2nc3ccccc3n2c1NCCCN(C)C | . | . | . | . | . | /
CC(C)c1cc(NCCN2CCOCC2)n2c(nc3ccccc32)c1C#N | 37.7 | . | . | . | . | .
COC[C@@H](O)[C@H]1OCc2cccc(OC)c2[C@@H]1/C=C/c1ccccc1 | / | / | / | . | . | /
Cc1cc(C(=O)NN=Cc2cccc(O)c2)n[nH]1 | / | / | / | . | . | /
O=C(Nc1cccc(Cl)c1)Nc1cc(S(=O)(=O)N2CCCCC2)ccc1Cl | . | . | . | . | 55 | /
COc1ccc(-c2cc(-c3nnc(SCC(=O)Nc4ccc(OCc5ccccc5)cc4)n3N)[nH]n2)cc1 | / | / | / | . | . | /
CS(=O)(=O)c1ccc(Cl)c(NC(=O)COC(=O)CCCN2C(=O)c3cccc4cccc(c34)C2=O)c1 | 50.1 | . | . | . | . | .
COC(=O)c1ccc2nc(-c3cccc(Br)c3)c(Cc3ccccc3OC)n2c1 | . | / | / | . | . | /
CCCCNC(=O)C[C@H]1C[C@@]2(C(=O)OC)C(=C[C@H](C(C)(C)C)O[C@@H]2C)N(Cc2ccccc2)C1=O | / | / | / | . | . | /
SMILES | Neddylation inh | PKA-R2B act | PKA-R1A activ | Tn7 DDE FP | DDE Tn6 FP inh | Neddyl inh conf
Cc1ccc(C(=O)N/C(=C/c2ccc(-c3cc(C(F)(F)F)ccc3Cl)o2)C(=O)NCc2cccnc2)cc1 | 48 | . | . | . | . | /
CCOc1ccc(/C=N/NC(=O)c2cc3c(OC)cccc3[nH]2)cc1 | 42.8 | . | . | . | . | .
CC(=O)CC[C@@H]1CC[C@]2(CCCN(S(=O)(=O)c3ccccc3)C2)O1 | / | / | / | . | . | /
COCC(C)NC(=O)c1ccc2nc(-c3ccccc3)c(-c3ccccc3)nc2c1 (stereo unspecified) | 41 | . | . | . | . | +
CCN(CC)C(=O)Oc1ccc2oc(=O)cc(-c3cc4cccc(OC)c4o3)c2c1 | 47.5 | . | . | . | . | /
CCOC(=O)C1=C(C)N=c2s/c(=C\c3ccc(OCC(=O)O)cc3)c(=O)n2C1c1ccc(Cl)cc1 (stereo unspecified) | . | . | . | . | . | /
Nc1c(C(=O)Nc2ccc3c(c2)OCCO3)nnn1Cc1ccc(F)cc1 | 50 | . | . | . | . | .
